ChEMBL document CHEMBL1132996, “Derivatives of (R)-1,11-methyleneaporphine: synthesis, structure, and interactions with G-protein coupled receptors” (J Med Chem, 2000)

Assays:
[1] = target: T1, 5-hydroxytryptamine receptor 1A (Homo sapiens, UniProt P08908); assay: Binding affinity was measured on cloned human 5-hydroxytryptamine 1A receptor which is labeled by [3H]8-OH-DPAT
T1 sequence (P08908 whole entry): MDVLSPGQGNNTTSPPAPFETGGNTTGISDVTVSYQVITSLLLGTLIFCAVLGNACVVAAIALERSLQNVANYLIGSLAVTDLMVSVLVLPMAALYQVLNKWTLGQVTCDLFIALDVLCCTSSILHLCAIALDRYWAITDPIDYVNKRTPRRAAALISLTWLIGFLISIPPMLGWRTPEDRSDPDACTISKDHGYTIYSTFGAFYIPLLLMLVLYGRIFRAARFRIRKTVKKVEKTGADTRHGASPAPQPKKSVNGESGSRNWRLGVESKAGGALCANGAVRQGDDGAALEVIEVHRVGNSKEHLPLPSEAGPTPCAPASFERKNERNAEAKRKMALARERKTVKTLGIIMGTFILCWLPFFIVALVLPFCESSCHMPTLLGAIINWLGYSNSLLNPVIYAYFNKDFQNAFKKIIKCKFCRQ
Method in brief: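 Membranes from CHO cells expressing cloned human 5-HT1A receptor, in 50 mM Tris-HCl, 4 mM MgCl2, pH 7.4; about 40 pM receptor. Competition against 1 nM [3H]8-OH-DPAT, 60 min at 30 °C. Nonspecific binding defined with 10 μM WAY-100635. Filtration, liquid scintillation counting. Ki by nonlinear regression, mean ± SE of 2–3 experiments.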

[2] = target: T2, 5-hydroxytryptamine receptor 7 (Rattus norvegicus, UniProt P32305); assay: Displacement of [3H]5-HT from over-expressed rat 5-hydroxytryptamine 7 receptor
T2 sequence (P32305 whole entry): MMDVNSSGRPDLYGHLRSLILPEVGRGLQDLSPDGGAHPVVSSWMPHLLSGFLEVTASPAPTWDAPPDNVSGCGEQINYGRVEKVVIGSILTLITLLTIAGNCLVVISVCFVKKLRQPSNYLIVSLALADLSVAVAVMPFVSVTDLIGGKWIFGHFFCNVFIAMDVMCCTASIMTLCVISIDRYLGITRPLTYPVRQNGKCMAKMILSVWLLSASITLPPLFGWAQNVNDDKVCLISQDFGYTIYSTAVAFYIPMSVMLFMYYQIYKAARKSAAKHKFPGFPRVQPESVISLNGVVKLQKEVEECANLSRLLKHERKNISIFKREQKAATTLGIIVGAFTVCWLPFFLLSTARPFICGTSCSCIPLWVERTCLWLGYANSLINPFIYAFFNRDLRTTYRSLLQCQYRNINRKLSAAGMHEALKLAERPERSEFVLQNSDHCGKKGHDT
Method in brief: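 Cloned rat 5-HT7 receptor in CHO or Sf9 cell membranes, in 50 mM Tris-HCl, 4 mM MgCl2, 1 mM EDTA, pH 7.4; 30-40 pM receptor. Competition against 0.8 nM [3H]5-HT, 60 min at 30 °C. Nonspecific binding defined with 10 μM methiothepin. Filtration, scintillation counting. Ki by nonlinear regression, mean ± SE of 2–3 experiments.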

[3] = target: T3, D(2) dopamine receptor (Homo sapiens, UniProt P14416); assay: Displacement of [3H]raclopride from human Dopamine receptor D2A
T3 sequence (P14416 whole entry): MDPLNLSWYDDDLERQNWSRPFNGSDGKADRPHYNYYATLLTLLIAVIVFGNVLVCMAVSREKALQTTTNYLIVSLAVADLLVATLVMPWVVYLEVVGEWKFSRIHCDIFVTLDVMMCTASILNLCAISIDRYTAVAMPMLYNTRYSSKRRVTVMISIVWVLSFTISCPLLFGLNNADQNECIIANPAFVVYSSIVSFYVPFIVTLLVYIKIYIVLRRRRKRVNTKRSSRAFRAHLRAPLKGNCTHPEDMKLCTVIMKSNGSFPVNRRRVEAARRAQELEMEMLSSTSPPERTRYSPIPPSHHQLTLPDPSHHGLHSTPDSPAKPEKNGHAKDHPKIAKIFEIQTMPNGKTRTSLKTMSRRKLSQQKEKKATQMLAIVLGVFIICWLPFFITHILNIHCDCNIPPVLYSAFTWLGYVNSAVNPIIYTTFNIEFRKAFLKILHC
Method in brief: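 Cloned human D2A receptor expressed in mouse fibroblast Ltk- cell membranes. Competition against [3H]raclopride binding, following an earlier method. Ki by nonlinear regression, mean ± SE of 2–3 experiments.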

[4] = target: T2, 5-hydroxytryptamine receptor 7; assay: Binding affinity against Rat 5-hydroxytryptamine 7 receptor using [3H]5-HT
[5] = target: T4, 5-hydroxytryptamine receptor 1A (Rattus norvegicus, UniProt P19327); assay: Binding affinity was measured on cloned rat 5-hydroxytryptamine 1A receptor which is labeled by [3H]8-OH-DPAT
T4 sequence (P19327 whole entry): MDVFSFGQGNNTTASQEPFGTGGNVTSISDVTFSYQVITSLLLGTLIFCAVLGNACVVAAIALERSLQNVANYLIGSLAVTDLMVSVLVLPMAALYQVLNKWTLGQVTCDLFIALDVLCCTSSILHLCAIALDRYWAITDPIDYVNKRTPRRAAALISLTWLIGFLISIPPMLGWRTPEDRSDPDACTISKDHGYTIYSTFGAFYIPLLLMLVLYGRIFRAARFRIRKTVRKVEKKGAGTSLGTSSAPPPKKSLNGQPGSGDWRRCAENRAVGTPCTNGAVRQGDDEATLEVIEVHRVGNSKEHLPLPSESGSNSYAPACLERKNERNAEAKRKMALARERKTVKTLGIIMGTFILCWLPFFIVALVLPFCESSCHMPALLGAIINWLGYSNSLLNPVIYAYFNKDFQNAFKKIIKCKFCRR

[6] = target: T1, 5-hydroxytryptamine receptor 1A
[7] = target: T3, D(2) dopamine receptor; assay: Binding affinity was measured on cloned Human D2A Receptor which is labeled by [3H]raclopride

Row | Ki [1] [nM] | Ki [2] [nM] | Ki [3] [nM] | Ki [5] [nM] | Ki [6] [nM] | Ki [7] [nM] | SMILES | Ki [4] [nM]
1 |  | 103 | 215 | 1210 |  |  | CN1CCc2ccc3c4c2[C@H]1Cc1cccc(c1-4)[C@@H]3O | 
2 |  |  |  |  | 31.1 | 39.2 | C[C@H]1c2cccc3c2-c2c1ccc1c2[C@@H](C3)N(C)CC1 | 5.6
3 |  |  |  |  | 5.05 | 19.4 | C[C@@H]1c2cccc3c2-c2c1ccc1c2[C@@H](C3)N(C)CC1 | 3.36
4 | 716 | 1320 | 7980 |  |  |  | CC(=O)N[C@H]1c2cccc3c2-c2c1ccc1c2[C@@H](C3)N(C)CC1 | 
5 | 355 | 18 |  |  |  |  | CN1CCc2ccc3c4c2[C@H]1Cc1cccc(c1-4)[C@@H]3N | 
6 | 142 | 13.4 | 261 |  |  |  | CN1CCc2ccc3c4c2[C@H]1Cc1cccc(c1-4)[C@H]3N | 
7 |  | 4.3 | 26 | 61.5 |  |  | CN1CCc2ccc3c4c2[C@H]1Cc1cccc(c1-4)[C@]3(C)O | 
8 | 204 | 538 | 3650 |  |  |  | CC(=O)N[C@@H]1c2cccc3c2-c2c1ccc1c2[C@@H](C3)N(C)CC1 | 
9 |  | 13.5 | 23.8 | 31 |  |  | CN1CCc2ccc3c4c2[C@H]1Cc1cccc(c1-4)[C@H]3O | 
10 |  | 27.7 | 182 | 315 |  |  | CN1CCc2ccc3c4c2[C@H]1Cc1cccc(c1-4)[C@@]3(C)O | 

Second part, the compound before the results:

Row | SMILES | Ki [1] [nM] | Ki [2] [nM] | Ki [3] [nM] | Ki [5] [nM] | Ki [6] [nM] | Ki [7] [nM] | Ki [4] [nM]
11 | CO[C@]1(C)c2cccc3c2-c2c1ccc1c2[C@@H](C3)N(C)CC1 | 17.3 | 1.1 | 7.1 |  |  |  | 
12 | CO[C@@]1(C)c2cccc3c2-c2c1ccc1c2[C@@H](C3)N(C)CC1 | 16.9 | 1.1 | 71 |  |  |  | 
13 | CCCN(CCC)[C@@H]1CCc2cccc(O)c2C1 |  |  |  |  |  |  | 8.81
14 | CCO[C@@]1(CC)c2cccc3c2-c2c1ccc1c2[C@@H](C3)N(C)CC1 | 19.1 | 3.05 | 24.5 |  |  |  | 
15 | NCCc1c[nH]c2ccc(C(N)=O)cc12 |  |  |  |  |  |  | 0.029
16 | CN1CCc2cccc3c2[C@H]1Cc1ccc(O)c(O)c1-3 [APOMORPHINE] |  |  |  |  |  |  | 188
17 | CCO[C@]1(CC)c2cccc3c2-c2c1ccc1c2[C@@H](C3)N(C)CC1 | 1.84 | 25.7 | 70.8 |  |  |  | 
18 | CCCN(CCC)[C@H]1CCc2c(F)ccc(O)c2C1 |  |  |  |  | 87 | 3760 | 3180
19 | CN1CCc2ccc3c4c2[C@H]1Cc1cccc(c1-4)C3=O |  | 291 | 317 | 140 |  |  | 
20 | Cc1cccc2c1-c1cccc3c1[C@@H](C2)N(C)CC3 |  |  |  |  | 14.4 |  | 38.3
21 | CN1CCc2ccc3c4c2[C@H]1Cc1cccc(c1-4)C3 |  |  |  |  | 40.7 | 83.2 | 6.9
